Assay [1] relates to PC-3. In words: Antiproliferative activity against human PC3 cells expressing PCDNA after 72 hrs by MTT assay. The class given is functional, cell-based. Conditions: PC-3, 72 h. The gist of the method:
(§1)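 Cells (PC3 and its PCDNA- and SKP2-transfected lines, DU145) grown in RPMI 1640 with 10% FBS; G418 added for transfected lines. Exponential cells seeded 1 × 10⁴/well, 24 h at 37 °C, then fresh medium with compounds at several concentrations for 72 h. MTT 1–3 h at 37 °C, dissolved in 4% HCl/96% isopropanol, absorbance 570 nm. Triplicate per concentration; IC50 from dose–response curves.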

Assay [2] concerns PC-3. In words: Antiproliferative activity against human PC3 cells expressing SKP2 after 72 hrs by MTT assay. The assay is classed as functional, cell-based. Conditions: PC-3, 72 h. In short, it runs like this:
as §1
(Tetrazolium assays rely on reduction of a dye to a coloured formazan, in cell work by metabolically active cells.)

In assay [3] the target is T1, Prostaglandin G/H synthase 1 (Ovis aries, UniProt P05979).
T1 sequence (P05979 whole entry): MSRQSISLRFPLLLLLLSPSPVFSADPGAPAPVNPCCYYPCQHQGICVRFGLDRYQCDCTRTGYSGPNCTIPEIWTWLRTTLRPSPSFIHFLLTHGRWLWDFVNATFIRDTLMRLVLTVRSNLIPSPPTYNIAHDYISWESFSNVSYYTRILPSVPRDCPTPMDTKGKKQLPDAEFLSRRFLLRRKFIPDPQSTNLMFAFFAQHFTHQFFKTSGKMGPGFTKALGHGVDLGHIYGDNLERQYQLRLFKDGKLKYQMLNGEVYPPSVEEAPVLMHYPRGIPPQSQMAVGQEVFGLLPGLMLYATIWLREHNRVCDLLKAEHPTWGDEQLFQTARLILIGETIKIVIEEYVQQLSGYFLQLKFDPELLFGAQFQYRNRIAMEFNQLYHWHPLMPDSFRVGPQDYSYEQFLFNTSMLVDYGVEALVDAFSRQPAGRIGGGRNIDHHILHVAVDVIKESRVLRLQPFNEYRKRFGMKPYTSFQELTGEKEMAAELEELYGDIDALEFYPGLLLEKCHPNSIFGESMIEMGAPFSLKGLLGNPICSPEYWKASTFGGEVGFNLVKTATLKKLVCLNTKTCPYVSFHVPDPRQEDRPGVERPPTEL
The assay is described as follows: Inhibition of ovine COX-1 assessed as using arachidonic acid as substrate preincubated for 5 mins prior to substrate addition […] by enzyme immunoassay.

Assay [4] deals with T2, Prostaglandin G/H synthase 1 (Ovis aries) (UniProt P05979).
T2 sequence (whole entry): T1 sequence (P05979 whole entry)
In words: Inhibition of ovine COX-1 assessed as using arachidonic acid as substrate at 10 uM preincubated for 5 mins prior to substrate addition […] by enzyme immunoassay relative to control.

The target in assay [5] is T3, Prostaglandin G/H synthase 2 (Ovis aries, UniProt P79208).
T3 sequence (P79208 whole entry): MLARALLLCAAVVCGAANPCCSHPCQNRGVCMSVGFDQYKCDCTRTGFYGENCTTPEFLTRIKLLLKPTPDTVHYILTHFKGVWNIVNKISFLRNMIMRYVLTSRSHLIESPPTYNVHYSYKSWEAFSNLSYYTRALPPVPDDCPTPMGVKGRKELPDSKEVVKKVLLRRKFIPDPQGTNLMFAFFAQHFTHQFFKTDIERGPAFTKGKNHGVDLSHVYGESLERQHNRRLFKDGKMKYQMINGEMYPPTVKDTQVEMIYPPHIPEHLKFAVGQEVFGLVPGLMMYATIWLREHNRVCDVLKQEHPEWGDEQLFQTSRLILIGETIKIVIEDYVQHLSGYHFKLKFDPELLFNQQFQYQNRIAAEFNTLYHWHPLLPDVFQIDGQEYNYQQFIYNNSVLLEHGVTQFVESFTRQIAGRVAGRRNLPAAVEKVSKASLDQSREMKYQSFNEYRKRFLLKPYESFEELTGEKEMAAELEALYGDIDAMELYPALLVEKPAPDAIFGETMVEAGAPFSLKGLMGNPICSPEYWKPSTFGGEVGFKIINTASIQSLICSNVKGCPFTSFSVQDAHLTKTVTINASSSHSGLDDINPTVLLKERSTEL
In words: Inhibition of ovine COX-2 assessed as using arachidonic acid as substrate preincubated for 5 mins prior to substrate addition measured […] by enzyme immunoassay.

The target in assay [6] is T4, Prostaglandin G/H synthase 2 (Ovis aries) (UniProt P79208).
T4 sequence (whole entry): T3 sequence (P79208 whole entry)
The assay is described as follows: Inhibition of ovine COX-2 assessed as using arachidonic acid as substrate at 10 uM preincubated for 5 mins prior to substrate addition measured after 2 mins by enzyme immunoassay relative to control.

The subject of assay [7] is PC-3. In words: Antiproliferative activity against human PC3 cells after 72 hrs by MTT assay. The assay is classed as functional, cell-based. Conditions: PC-3, 72 h. In short, it runs like this:
as §1

In another assay the test system is DU-145. In words: Antiproliferative activity against human DU145 cells after 72 hrs by MTT assay. The class given is functional, cell-based. Conditions: DU-145, 72 h. The gist of the method: as §1
Assay [8] deals with T4, Prostaglandin G/H synthase 2 (Ovis aries). In words: Inhibition of ovine COX-2 assessed as using arachidonic acid as substrate at 10 uM preincubated for 5 mins prior to substrate addition measured after 2 hrs by enzyme immunoassay relative to control. Conditions: in the assay text read “after 2 mins” for “after 2 hrs”. In short, it runs like this:
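Ovine COX-1 or COX-2 with heme in 0.1 M Tris-HCl pH 8.0, 5 mM EDTA, 2 mM phenol; compound (0.001–100 µM final, DMSO stocks) preincubated 5 min at 37 °C, then arachidonic acid added, stopped with 1 M HCl after 2 min. PGF2α (SnCl2 reduction) quantified by competitive EIA at 412 nm; % inhibition vs controls; mean of two determinations.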

Data on 17 compounds can be found in ChEMBL document CHEMBL2401696, “Stereoselective synthesis and anti-proliferative effects on prostate cancer evaluation of 5-substituted-3,4-diphenylfuran-2-ones” (Eur J Med Chem, 2013).

The source made the active and inactive calls. The rule behind the calls is not given here.

By IC50 is commonly meant the concentration that gives 50% inhibition. The term inhibition denotes the change of the read-out against control, counted positive when it falls.

Turning to `COc1ccccc1/C=C1\OC(=O)C(c2ccccc2)=C1c1ccc(S(C)(=O)=O)cc1`, the IC50 in the assay on PC-3 [1] was over 80 µM; in the assay with PC-3 [2] it was over 90 µM; in assay [3], 3.1 µM; in assay [5], 3 µM. Also, the figures for the inhibition in assay [4] and in assay [6] were 71% and 72.6%, respectively.

`COc1ccccc1/C=C1\OC(=O)C(c2ccccc2Cl)=C1c1ccc(S(C)(=O)=O)cc1`: the half-maximal inhibitory concentration (IC50) with PC-3 [7] was over 50 µM; with PC-3 [1] it was 25.5 µM; in the assay with PC-3 [2], 45.8 µM; in assay [5], 14.6 µM; in the assay with DU-145 it was over 50 µM. The inhibition entry in [4] is “inactive”. In addition, the inhibition in assay [6] turned out to be 44.2%.

In the case of `COc1cc(/C=C2\OC(=O)C(c3ccc(F)cc3)=C2c2ccc(S(C)(=O)=O)cc2)cc(OC)c1OC`, the IC50 in the assay on PC-3 [7] was over 50 µM; in the assay with PC-3 [1] it was over 50 µM; in the assay with PC-3 [2], 25.4 µM; in the assay with DU-145, over 50 µM. Moreover, in [6], the inhibition stood at 20.8%.

Turning to `CC(C)=C1OC(=O)C(c2ccccc2Cl)=C1c1ccc(S(C)(=O)=O)cc1`, the IC50 in the assay with PC-3 [7] was over 50 µM; in the assay on PC-3 [1] it was 40.5 µM; in the assay with PC-3 [2], 15.4 µM; with DU-145 it was over 50 µM. Further, the inhibition in [4] stood at 18.6%; in assay [6], 24.1%.

Turning to `COc1ccc(/C=C2\OC(=O)C(c3ccccc3Cl)=C2c2ccc(S(C)(=O)=O)cc2)cc1`, the IC50 is over 50 µM in the assay with PC-3 [1], over 50 µM with PC-3 [2] and 8.5 µM in [3]. Besides, the inhibition in [4] is 61.2%. Also, the inhibition entry in [8] was “inactive”.

In the case of `COc1cc(/C=C2\OC(=O)C(c3ccc(F)cc3)=C2c2ccc(S(C)(=O)=O)cc2)ccc1O`, the IC50 in the assay with PC-3 [7] is over 50 µM; in the assay with PC-3 [1], over 50 µM; with PC-3 [2], 10.7 µM; in assay [5] it was 17.6 µM; with DU-145, over 50 µM. The inhibition in assay [8] was 43.6%.

On to `CS(=O)(=O)c1ccc(C2=C(c3ccccc3Cl)C(=O)O/C2=C\c2ccc(Cl)cc2)cc1`, for which the 50% inhibitory concentration (IC50) in the assay on PC-3 [1] and in the assay with PC-3 [2] was over 50 µM in each case. The inhibition result in assay [4] is “inactive”. The inhibition in assay [6] worked out at 32.7%.

As for `CN(C)c1ccc(/C=C2\OC(=O)C(c3ccc(F)cc3)=C2c2ccc(S(C)(=O)=O)cc2)cc1`, the IC50 in the assay on PC-3 [7] is over 50 µM; in the assay with PC-3 [1] it was over 50 µM; with PC-3 [2], 47.2 µM; with DU-145, over 50 µM. Moreover, the inhibition result in [4] and in assay [8] was “inactive” in each case.

`CS(=O)(=O)c1ccc(C2=C(c3ccccc3)C(=O)O/C2=C\c2ccc3c(c2)OCO3)cc1`: the IC50 in the assay on PC-3 [7] is over 50 µM; in the assay with PC-3 [1], 37.2 µM; in the assay with PC-3 [2], 50.6 µM; with DU-145, over 50 µM. Also, the inhibition in assay [6] was 24.6%.

With `CS(=O)(=O)c1ccc(C2=C(c3ccc(F)cc3)C(=O)OC2)cc1`, the IC50 is over 50 µM in the assay with PC-3 [1], over 50 µM in the assay on PC-3 [2] and 9.2 µM in assay [5]. Further, the inhibition in assay [4] is 28.5%; in assay [8], 66.9%.

`COc1ccc(/C=C2\OC(=O)C(c3ccccc3)=C2c2ccc(S(C)(=O)=O)cc2)cc1`: the IC50 in the assay on PC-3 [1] is over 50 µM; in the assay on PC-3 [2], over 50 µM; in [3], 8.2 µM. Besides, the inhibition in assay [4] is 65.9%; in assay [8], 16.7%.

For the compound `COC1(C)OC(=O)C(c2ccc(F)cc2)=C1c1ccc(S(C)(=O)=O)cc1` (stereo not given), the IC50 with PC-3 [7] is over 50 µM; with PC-3 [1], 36.4 µM; with PC-3 [2] it was over 50 µM; with DU-145 it was over 50 µM. Moreover, in assay [6], the inhibition is 32.4%.

`CS(=O)(=O)c1ccc(C2=C(c3ccccc3Cl)C(=O)O/C2=C\c2ccc(O)cc2)cc1`: the IC50 in the assay with PC-3 [1] and in the assay on PC-3 [2] was over 50 µM in each case. In addition, the inhibition in assay [6] is 2.27%.

For `CS(=O)(=O)c1ccc(C2=C(c3ccccc3Cl)C(=O)O/C2=C\c2ccccc2)cc1`, the IC50 was over 50 µM in the assay with PC-3 [7]; over 50 µM in the assay with PC-3 [1]; 5.48 µM in the assay with PC-3 [2]; 7.3 µM in assay [5]; over 50 µM in the assay on DU-145. Besides, the inhibition in assay [8] was 59.1%.

For `CS(=O)(=O)c1ccc(C2=C(c3ccc(F)cc3)C(=O)O/C2=C\c2cccc([N+](=O)[O-])c2)cc1`, the IC50 in the assay with PC-3 [1] and in the assay with PC-3 [2] was over 50 µM each time. The inhibition result in assay [4] and in assay [8] was “inactive” in each case.

With `CS(=O)(=O)c1ccc(C2=C(c3ccccc3Cl)C(=O)O/C2=C\c2cccc([N+](=O)[O-])c2)cc1`, the results for the half-maximal inhibitory concentration (IC50) (with PC-3 [1]; in the assay with PC-3 [2]; in [5]) were over 50 µM, over 50 µM and 7.1 µM, respectively. Also, the inhibition turned out to be 7.01% in assay [4] and 59.2% in assay [6].

Take `COc1ccccc1/C=C1\OC(=O)C(c2ccc(F)cc2)=C1c1ccc(S(C)(=O)=O)cc1`: the IC50 in the assay on PC-3 [7] is over 50 µM; with PC-3 [1], 18.2 µM; in the assay with PC-3 [2], 25.1 µM; in assay [5] it was 13.9 µM; with DU-145, over 50 µM. Further, the inhibition result in [4] is “inactive”. In addition, the inhibition in [8] amounted to 45.6%.
